For orientation: IC50 means the concentration that gives 50% inhibition.

The structures appear in SMILES notation. A value given as a limit tells only on which side of the number the result lay.

In the assay the target is T1, Prostaglandin G/H synthase 1 (Mus musculus, UniProt P22437).
T1 sequence (P22437 whole entry): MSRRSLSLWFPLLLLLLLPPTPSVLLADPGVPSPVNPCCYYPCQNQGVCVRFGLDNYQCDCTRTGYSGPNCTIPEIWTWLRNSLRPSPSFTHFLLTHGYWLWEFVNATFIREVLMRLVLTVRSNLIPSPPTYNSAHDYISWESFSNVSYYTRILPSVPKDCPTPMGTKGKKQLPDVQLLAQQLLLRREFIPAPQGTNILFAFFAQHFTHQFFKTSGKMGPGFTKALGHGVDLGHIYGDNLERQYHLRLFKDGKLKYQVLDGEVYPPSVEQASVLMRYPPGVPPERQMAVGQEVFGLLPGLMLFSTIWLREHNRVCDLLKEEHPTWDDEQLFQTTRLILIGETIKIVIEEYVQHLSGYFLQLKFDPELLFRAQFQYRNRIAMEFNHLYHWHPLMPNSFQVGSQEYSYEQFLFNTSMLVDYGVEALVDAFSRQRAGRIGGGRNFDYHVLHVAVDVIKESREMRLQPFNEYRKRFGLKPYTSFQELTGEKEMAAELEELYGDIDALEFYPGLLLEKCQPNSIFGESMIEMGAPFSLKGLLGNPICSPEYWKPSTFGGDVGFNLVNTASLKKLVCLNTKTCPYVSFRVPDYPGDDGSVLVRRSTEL
Kind of assay: In vitro inhibitory activity against prostaglandin G/H synthase 1 using mouse peritoneal macrophage method. An outline of the steps:
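Freshly harvested mouse peritoneal macrophages were the enzyme source. Cells were preincubated 10 min at 37 °C with inhibitor in DMSO, then stimulated with calcium ionophore A23187 for 10 min. The reaction was stopped with indomethacin in 0.1% BSA buffer and centrifuged, and supernatant TXB₂ was measured by ELISA.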

Compound `CC1(C)OC(c2ccc(S(N)(=O)=O)cc2)=C(c2ccco2)C1=O` gave an IC50 of over 29.9 µM.

Values taken from BindingDB's records for doi:10.1021/jm020545z (Amorepacific R&D Center, 2004).
